Structures are written as SMILES. Active and inactive are the calls of the source. The rule behind the calls is not given here.

A short description of data set [1]: MRT in Sprague-Dawley rat at 10 mg/kg, po by LC/MS/MS analysis. The format is ADME, organism-based. The following applies: in vivo. In a few lines: (§1)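 Male Sprague-Dawley rats, 4 per group, dosed once orally at 10 mg/kg or intravenously at 2 mg/kg. Blood taken from the saphenous vein for plasma. Drug levels measured by LC-MS-MS, with parameters derived by noncompartmental analysis.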

Data set [2] can be described thus: MRT in Sprague-Dawley rat at 2 mg/kg, iv by LC/MS/MS analysis. The class given is ADME, organism-based. To be noted: in vivo. Put shortly: as §1
Data set [3] can be described thus: Acute toxicity in SPF Kunming mouse assessed as abnormality at 100 to 1000 mg/kg, po administered as single dose and measured upto 14 days post drug administration. The format is organism-based. The following applies: in vivo, 336 h, dose 100-1000 mg/kg, time <=14 day. In a few lines:
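Single oral dose groups at 0 (physiological saline blank, equal volume), 100, 500 and 1000 mg/kg. Mice housed with free access to water and food in stainless cages, 25 ± 1 °C, 12-h light/dark cycle. Survival, body weight and abnormalities recorded up to 14 days post-treatment.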

For data set [4], the system named is SK-OV-3. Kind of data set: Induction of apoptosis in human SKOV3 cells at 2.5 to 10 uM incubated for 48 hrs by annexin V-FITC/PI based flow cytometric analysis. The class given is functional, cell-based. The following applies: dose 2.5-10 µM. In a few lines:
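SK-OV-3 cells treated 48 h, then harvested, stained with Annexin V/PI and analysed by flow cytometry.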
For orientation: A flow cytometer gives signals particle by particle.

Data set [5] in a line: Cytotoxicity against human HL7702 cells assessed as cell growth inhibition at 20 uM incubated for 48 hrs by MTT assay relative to control. The format is cell-based. To be noted: HL7702 (L02) cells. (Tetrazolium dyes change colour on reduction, which living cells bring about.)
Data set [6] concerns the target T1, Poly [ADP-ribose] polymerase 1 (Homo sapiens, UniProt P09874). Kind of data set: Inhibition of PARP-1 in human SKOV3 cells assessed as increase in gammaH2AX expression level by immunofluorescence analysis. The format is cell-based. The following applies: SK-OV-3.
The nature of data set [7]: Toxicity in Balb/c nude mouse xenografted with human SKOV3 cells assessed as change in body weight at 25 mg/kg, po for 21 days and measured every third day. The format is organism-based. To be noted: in vivo, 504 h, time 21 day. In a few lines: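 Female BALB/c nu/nu mice, 6-8 weeks old, kept under SPF conditions. Each received 5×10^6 SK-OV-3 cells s.c. At 80–120 mm3 tumour volume, mice were split into four groups (n=6). […] Caliper measurement every three days; volume = X × (Y2/2).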

Data set [8] is described as follows: Oral bioavailability in Sprague-Dawley rat at 10 mg/kg by LC/MS/MS analysis. The class given is ADME, organism-based. To be noted: in vivo. Put shortly:
as §1

The target of data set [9] is T1, Poly [ADP-ribose] polymerase 1. To be noted: dose 100.0 nM, time 30.0 min.
Data set [10] deals with SK-OV-3. The experiment in a line: Induction of ROS generation in human SKOV3 cells assessed as fold increase in ROS level at 2.5 uM incubated for 48 hrs by DCFH-DA staining based flow cytometry relative to control. The format is functional.
Data set [11] concerns the target T1, Poly [ADP-ribose] polymerase 1. The experiment in a line: Inhibition of PARP-1 in human SKOV3 cells assessed as decrease in MCM2 protein expression level at 2.5 to 10 uM incubated for 48 hrs by western blot analysis. The class given is cell-based. To be noted: SK-OV-3, dose 2.5-10 µM. In a few lines: (§2)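 SK-OV-3 cells were grown in McCOY's 5A, seeded in 6-well plates and treated for 48 h. Lysate proteins were separated by 8-15 % SDS-PAGE and transferred to PVDF membranes. Membranes were blocked in 5 % nonfat milk, probed with primary antibody overnight at 4 °C and with HRP secondary antibody for 1 h at room temperature, then detected by enhanced chemiluminescence. Images are representative of 3 independent experiments.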
A general note: A western blot detects proteins with antibodies after separation by electrophoresis.

Data set [12] deals with Poly [ADP-ribose] polymerase 2 (Homo sapiens, UniProt Q9UGN5). The experiment in a line: Inhibition of human recombinant N-terminal GST-tagged PARP-2 expressed in Baculovirus infected Sf9 cells assessed as reduction in NAD+-dependent ADP ribosylation using histone mixture (H2A and H2B) as substrate in presence of activated DNA incubated for 30 mins by chemiluminescence assay.

The test system of data set [13] is HepG2. The experiment in a line: Antiproliferative activity against human HepG2 cells assessed as cell growth inhibition incubated for 48 hrs by MTT assay. The format is functional, cell-based. To be noted: HepG2, 48 h. In a few lines:
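Cells seeded in 96-well plates and exposed to compounds for 48 h; viability read by MTT. Each experiment repeated three times. SK-OV-3 grown in McCOY's 5A, Bel-7402 and HL-7702 in RPMI-1640, HepG2 in DMEM, Caco-2 in MEM.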

For data set [14], the system named is SK-OV-3. Kind of data set: Antitumor activity against human SKOV3 cells xenografted in Balb/c nude mouse assessed as increase in gamma-H2AX expression in tumor at 25 to 50 mg/kg, po for 21 days by immunohistochemistry analysis. The class given is functional, organism-based. The following applies: dose 25-50 mg/kg, time 21.0 day. In a few lines:
(§3)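 SK-OV-3 xenografts in female BALB/c nude mice were dosed orally at 25 or 50 mg/kg in 0.5% CMC-Na for 21 days. Tumours were then snap-frozen in liquid nitrogen or fixed in 10% neutral-buffered formalin. Analysis used western blotting, H&E and immunohistochemistry on paraffin sections (Ki67, γ-H2AX).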

A short description of data set [15]: Toxicity in Balb/c nude mouse xenografted with human SKOV3 cells assessed as histological changes in heart at 25 to 50 mg/kg, po for 21 days by H and E staining based microscopic analysis. The class given is organism-based. The following applies: in vivo, 504 h, dose 25-50 mg/kg, time 21 day. Put shortly:
as §3

For data set [16], the system named is SK-OV-3. The experiment in a line: Induction of autophagy in human SKOV3 cells assessed as LC3-I protein expression at 10 uM incubated for 48 hrs by western blot analysis. The class given is functional, cell-based. Put shortly:
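SK-OV-3 cells in 6-well plates treated 48 h. Lysates separated by 8-15% SDS-PAGE and transferred to PVDF. Membranes blocked in 5% milk and probed overnight at 4 °C with LC3 or Beclin 1 antibodies. HRP secondary applied 1 h at room temperature; detection by ECL.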

Data set [17] deals with SK-OV-3. Kind of data set: Induction of ROS generation in human SKOV3 cells assessed as fold increase in ROS level at 10 uM incubated for 48 hrs by DCFH-DA staining based flow cytometry relative to control. The class given is functional.
Data set [18] has as its system SK-OV-3. The experiment in a line: Antitumor activity against human SKOV3 cells xenografted in Balb/c nude mouse assessed as reduction in Ki67 expression in tumor at 25 to 50 mg/kg, po for 21 days by immunohistochemistry analysis. The format is functional, organism-based. The following applies: dose 25-50 mg/kg, time 21.0 day. In a few lines:
as §3

Data set [19] relates to SK-OV-3. Kind of data set: Antiproliferative activity against human SK-OV-3 cells assessed as cell growth inhibition at 20 uM incubated for 48 hrs by MTT assay relative to control. The format is functional.
Data set [20] in a line: Subacute toxicity in SPF Kunming mouse assessed as change in liver at 1000 mg/kg, po administered for 14 days by H and E staining based microscopic analysis. The class given is organism-based. The following applies: in vivo, 336 h, time 14 day. In a few lines:
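Twenty SPF Kunming mice (18 - 22 g), half male and half female, randomised into 2 groups of 5 males + 5 females. Treated group dosed orally at 1000 mg/kg once daily for 14 days. Death, clinical signs and body weight monitored. After 14 days: isoflurane anaesthesia, decapitation, tissues collected for H&E histology.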

Data set [21] concerns the target T1, Poly [ADP-ribose] polymerase 1. Kind of data set: Inhibition of PARP-1 in human SKOV3 cells assessed as decrease in MCM4 protein expression level at 2.5 to 10 uM incubated for 48 hrs by western blot analysis. The format is cell-based. To be noted: SK-OV-3, dose 2.5-10 µM. In a few lines: as §2
The nature of data set [22]: Tmax in Sprague-Dawley rat at 2 mg/kg, iv by LC/MS/MS analysis. To be noted: in vivo. The format is ADME, organism-based. In a few lines: as §1
The nature of data set [23]: Toxicity in Balb/c nude mouse xenografted with human SKOV3 cells assessed as histological changes in liver at 25 to 50 mg/kg, po for 21 days by H and E staining based microscopic analysis. The format is organism-based. To be noted: in vivo, 504 h, dose 25-50 mg/kg, time 21 day. In a few lines: as §3

T1 sequence (P09874 whole entry): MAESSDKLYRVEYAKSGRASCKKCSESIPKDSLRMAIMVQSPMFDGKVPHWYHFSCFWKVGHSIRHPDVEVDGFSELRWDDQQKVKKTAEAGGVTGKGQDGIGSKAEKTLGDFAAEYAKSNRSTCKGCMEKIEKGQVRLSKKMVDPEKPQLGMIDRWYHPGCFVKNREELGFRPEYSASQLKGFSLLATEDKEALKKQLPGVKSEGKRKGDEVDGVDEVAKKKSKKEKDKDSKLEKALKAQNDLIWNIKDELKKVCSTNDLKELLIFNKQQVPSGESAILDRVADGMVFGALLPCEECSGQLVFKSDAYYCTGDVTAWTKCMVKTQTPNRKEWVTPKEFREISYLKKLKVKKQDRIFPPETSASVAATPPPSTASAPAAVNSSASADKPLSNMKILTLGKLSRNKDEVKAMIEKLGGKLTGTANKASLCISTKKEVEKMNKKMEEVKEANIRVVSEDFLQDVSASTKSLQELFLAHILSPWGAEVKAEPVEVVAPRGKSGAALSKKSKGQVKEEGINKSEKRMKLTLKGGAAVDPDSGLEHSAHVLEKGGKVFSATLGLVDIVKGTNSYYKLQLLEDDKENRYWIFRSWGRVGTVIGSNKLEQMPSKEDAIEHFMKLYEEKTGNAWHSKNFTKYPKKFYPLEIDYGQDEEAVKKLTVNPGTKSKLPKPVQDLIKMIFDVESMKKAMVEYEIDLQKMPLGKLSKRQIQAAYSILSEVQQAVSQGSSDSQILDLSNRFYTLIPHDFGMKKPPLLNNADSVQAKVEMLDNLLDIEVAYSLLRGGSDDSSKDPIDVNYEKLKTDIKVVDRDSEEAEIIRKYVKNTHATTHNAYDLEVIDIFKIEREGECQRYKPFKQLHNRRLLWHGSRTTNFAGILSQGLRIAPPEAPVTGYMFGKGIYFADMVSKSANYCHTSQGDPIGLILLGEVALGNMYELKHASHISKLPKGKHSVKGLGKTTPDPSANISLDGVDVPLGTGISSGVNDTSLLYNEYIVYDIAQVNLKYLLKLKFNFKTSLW
Chain of Poly [ADP-ribose] polymerase 2 (Q9UGN5 whole entry): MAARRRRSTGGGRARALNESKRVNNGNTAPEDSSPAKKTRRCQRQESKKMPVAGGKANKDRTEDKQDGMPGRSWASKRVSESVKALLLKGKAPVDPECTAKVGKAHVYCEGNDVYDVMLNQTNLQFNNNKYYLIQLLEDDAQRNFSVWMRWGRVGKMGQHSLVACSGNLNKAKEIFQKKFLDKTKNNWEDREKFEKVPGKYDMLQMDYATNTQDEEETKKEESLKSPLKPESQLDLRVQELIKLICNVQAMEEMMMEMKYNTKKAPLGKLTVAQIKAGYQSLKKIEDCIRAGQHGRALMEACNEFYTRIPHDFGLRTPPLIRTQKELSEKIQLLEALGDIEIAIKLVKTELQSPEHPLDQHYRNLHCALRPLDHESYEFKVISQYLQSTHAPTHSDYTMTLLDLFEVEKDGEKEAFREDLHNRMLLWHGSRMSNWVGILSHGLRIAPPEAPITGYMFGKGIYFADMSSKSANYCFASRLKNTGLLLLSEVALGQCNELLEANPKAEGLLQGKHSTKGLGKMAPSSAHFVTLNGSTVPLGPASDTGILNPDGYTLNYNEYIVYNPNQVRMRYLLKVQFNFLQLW

Take `COc1cc(/C=N/NC(N)=S)c(Br)c(Br)c1OC`: the MRT (in general, the average time that molecules of a dose stay in the body) in data set [1] is 3.76 h; in data set [2] it was 1.14 h. Moreover, the Activity result in data set [3], in [7], in data set [15], in [20] and in data set [23] was “Non-Toxic” each time. For the same molecule, the result in [4], in data set [14], in [16] and in [18] was Active. For the same molecule, the inhibition (commonly the relative decrease from the control value, in per cent) at 48 h, 20 µM in data set [5] was found to be 89.9%. Besides, the inhibition result in data set [6], in data set [11] and in data set [21] was “Active” throughout. For the same molecule, the F in data set [8] is reported as 47.3%. Further, in [9], the inhibition worked out at 84.6%. Moreover, the “fold change (FC)” value in data set [10] was 1.76; in data set [17], 3.04. The 50% inhibitory concentration (IC50) (usually the concentration that inhibits the measured activity by half) in [12] was > 1 µM; in [13], 4.6 µM. The inhibition at 20 µM in [19] was 100%. Also, in data set [22], the time of peak concentration (Tmax) (usually the time at which the peak concentration occurs) is 4.8 min.

Source of the values: ChEMBL document CHEMBL4765243, “Discovery of Novel Bromophenol-Thiosemicarbazone Hybrids as Potent Selective Inhibitors of Poly(ADP-ribose) Polymerase-1 (PARP-1) for Use in Cancer” (J Med Chem, 2019).
